Test results from the RNAGym collection of RNA variant scans (doi:10.1038/s41586-018-0170-7).

B1: tRNA (parent)
chain: GUUCCGUUGGCGUAAUGGUAACGCGUCUCCCUCCUAAGGAGAAGACUGCGGGUUCGAGUCCCGUACGGAACG

Variants of: B1
Assay: yeast fitness, log relative to wild type (ln ratio); higher = fitter; tRNA-Arg(CCU), competitive growth, 37 C, 1 M NaCl
Summary of the method: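 For each genotype, fitness is defined as the natural log of its generation number over the wild type's. The tRNA-Arg(CCU) variant library was on a HIS3 centromeric plasmid in BY4742 with the chromosomal gene removed, and pools were first grown 4 generations in SC-HIS at 30 °C and then ~6.5 generations (~26.5 h) in SC-HIS 1M NaCl at 37 °C. Generations were calculated from OD-scaled log2 output/input frequency, weighted by inverse variance across replicates, using counts from 125 bp paired-end Illumina sequencing.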
With AGUCCUUUGGCGUAAUGGUAACGCGUCUCCCUCCUAAGGAGACGACUGCGGGUUCGAGUCCCGUACGGAUCG the “yeast fitness (ln)” value was -0.257. With AGUCCUUUGGCGUAAUGGUAACGCGUCUCCCUCCUAAGGAGACGACUGCGGGUUCGAGUCCCGUACGGAGCG the “yeast fitness (ln)” value was -0.263. With AGUCCUUUGGCGUAAUGGUAACGCGUCUCCCUCCUAAGGAGACGAUUGCGGGUUCGAGUCCCGUAUGGAUUG the “yeast fitness (ln)” value was -0.399. With AGUCCUUUGGCGUAAUGGUAACGCGUCUCCCUCCUAAGGAGACGAUUGCGGGUUCGAGUCCCGUACGGGUCG the “yeast fitness (ln)” value was -0.354. For AGUCCUUUGGCGUAAUGGUAACGCGUCUCCCUCCUAAGGAGACGAUUGCGGGUUCGAGUCCCGUACGGGGCG, the “yeast fitness (ln)” value was -0.334. With AGUCCAUUGGCGUAAUGGUAACGCGUCUCCCUCCUAAGGAGAAGACUGCGGGUUCGAGUCCCGUAUGGGUCG the “yeast fitness (ln)” value was -0.334. In the case of AGUCCAUUGGCGUAAUGGUAACGCGUCUCCCUCCUAAGGAGAAGACUGCGGGUUCGAGUCCCGUAUGGGGCG, the “yeast fitness (ln)” value is reported as -0.282. In the case of AGUCCUUUGGCGUAAUGGUAACGCGUCUCCCUCCUAAGGAGACGACUGCGGGUUCGAGUCCCGUAAGGGGUG, the “yeast fitness (ln)” value is reported as -0.412. In the case of AGUCCUUUGGCGUAAUGGUAACGCGUCUCCCUCCUAAGGAGAAGACUGCGGGUUCGAGUCCCGUACGGAACG, the “yeast fitness (ln)” value is reported as -0.102. For AGUCCUUUGGCGUAAUGGUAACGCGUCUCCCUCCUAAGGAGACGACUGCGGGUUCGAGUCCCGUAAGGAGUG, the “yeast fitness (ln)” value was -0.301. For AGUCCUUUGGCGUAAUGGUAACGCGUCUCCCUCCUAAGGAGACGACUGCGGGUUCGAGUCCCGUACGGAGUG, the “yeast fitness (ln)” value was -0.323. In the case of AGUCCUUUGGCGUAAUGGUAACGCGUCUCCCUCCUAAGGAGACGAUUGCGGGUUCGAGUCCCGUACGGGUUG, the “yeast fitness (ln)” value is reported as -0.398. In the case of AGUCCAUUGGCGUAAUGGUAACGCGUCUCCCUCCUAAGGAGAAGACUGCGGGUUCGAGUCCCGUAAGGAUCG, the “yeast fitness (ln)” value is reported as -0.0697. For AGUCCAUUGGCGUAAUGGUAACGCGUCUCCCUCCUAAGGAGAAGAUUGCGGGUUCGAGUCCCGUACGGAAUG, the “yeast fitness (ln)” value was -0.247. With AGUCCUUUGGCGUAAUGGUAACGCGUCUCCCUCCUAAGGAGACGACUGCGGGUUCGAGUCCCGUACGGAACG the “yeast fitness (ln)” value was -0.257. For AGUCCUUUGGCGUAAUGGUAACGCGUCUCCCUCCUAAGGAGACGACUGCGGGUUCGAGUCCCGUAUGGAUCG, the “yeast fitness (ln)” value was -0.284. With AGUCCUUUGGCGUAAUGGUAACGCGUCUCCCUCCUAAGGAGACGACUGCGGGUUCGAGUCCCGUAUGGAGCG the “yeast fitness (ln)” value was -0.271. In the case of AGUCCUUUGGCGUAAUGGUAACGCGUCUCCCUCCUAAGGAGACGAUUGCGGGUUCGAGUCCCGUACGGAUUG, the “yeast fitness (ln)” value is reported as -0.226. For AGUCCUUUGGCGUAAUGGUAACGCGUCUCCCUCCUAAGGAGACGACUGCGGGUUCGAGUCCCGUAUGGGUUG, the “yeast fitness (ln)” value was -0.4. In the case of AGUCCAUUGGCGUAAUGGUAACGCGUCUCCCUCCUAAGGAGAAGACUGCGGGUUCGAGUCCCGUAAGGAUUG, the “yeast fitness (ln)” value is reported as -0.119. For AGUCCUUUGGCGUAAUGGUAACGCGUCUCCCUCCUAAGGAGACGAUUGCGGGUUCGAGUCCCGUAUGGAAUG, the “yeast fitness (ln)” value was -0.371. For AGUCCUUUGGCGUAAUGGUAACGCGUCUCCCUCCUAAGGAGACGAUUGCGGGUUCGAGUCCCGUACGGAAUG, the “yeast fitness (ln)” value was -0.335. For AGUCCAUUGGCGUAAUGGUAACGCGUCUCCCUCCUAAGGAGAAGAUUGCGGGUUCGAGUCCCGUAUGGAGUG, the “yeast fitness (ln)” value was -0.517. For AGUCCAUUGGCGUAAUGGUAACGCGUCUCCCUCCUAAGGAGAAGACUGCGGGUUCGAGUCCCGUAUGGGGUG, the “yeast fitness (ln)” value was -0.366. With AGUCCUUUGGCGUAAUGGUAACGCGUCUCCCUCCUAAGGAGACGAUUGCGGGUUCGAGUCCCGUAUGGAGCG the “yeast fitness (ln)” value was -0.344. For AGUCCUUUGGCGUAAUGGUAACGCGUCUCCCUCCUAAGGAGACGAUUGCGGGUUCGAGUCCCGUAUGGAUCG, the “yeast fitness (ln)” value was -0.275. With AGUCCUUUGGCGUAAUGGUAACGCGUCUCCCUCCUAAGGAGACGACUGCGGGUUCGAGUCCCGUAUGGAGUG the “yeast fitness (ln)” value was -0.419. For AGUCCUUUGGCGUAAUGGUAACGCGUCUCCCUCCUAAGGAGACGAUUGCGGGUUCGAGUCCCGUAUGGGUUG, the “yeast fitness (ln)” value was -0.499. For AGUCCUUUGGCGUAAUGGUAACGCGUCUCCCUCCUAAGGAGACGACUGCGGGUUCGAGUCCCGUAAGGAUCG, the “yeast fitness (ln)” value was -0.282. In the case of AGUCCUUUGGCGUAAUGGUAACGCGUCUCCCUCCUAAGGAGACGACUGCGGGUUCGAGUCCCGUAAGGAGCG, the “yeast fitness (ln)” value is reported as -0.251. In the case of AGUCCUUUGGCGUAAUGGUAACGCGUCUCCCUCCUAAGGAGACGAUUGCGGGUUCGAGUCCCGUACGGGGUG, the “yeast fitness (ln)” value is reported as -0.345. For AGUCCUUUGGCGUAAUGGUAACGCGUCUCCCUCCUAAGGAGACGAUUGCGGGUUCGAGUCCCGUACGGAUCG, the “yeast fitness (ln)” value was -0.235. In the case of AGUCCUUUGGCGUAAUGGUAACGCGUCUCCCUCCUAAGGAGACGAUUGCGGGUUCGAGUCCCGUACGGAGCG, the “yeast fitness (ln)” value is reported as -0.235. With AGUCCAUUGGCGUAAUGGUAACGCGUCUCCCUCCUAAGGAGAAGACUGCGGGUUCGAGUCCCGUAUGGAGCG the “yeast fitness (ln)” value was -0.142. In the case of AGUCCAUUGGCGUAAUGGUAACGCGUCUCCCUCCUAAGGAGAAGACUGCGGGUUCGAGUCCCGUAUGGAUCG, the “yeast fitness (ln)” value is reported as -0.319. For AGUCCUUUGGCGUAAUGGUAACGCGUCUCCCUCCUAAGGAGACGACUGCGGGUUCGAGUCCCGUACGGGGUG, the “yeast fitness (ln)” value was -0.439. For AGUCCAUUGGCGUAAUGGUAACGCGUCUCCCUCCUAAGGAGAAGACUGCGGGUUCGAGUCCCGUAUGGAAUG, the “yeast fitness (ln)” value was -0.146.
